In ChEMBL document CHEMBL4145447, “4-arylamidobenzyl substituted 5-bromomethylene-2(5H)-furanones for chronic bacterial infection” (Eur J Med Chem, 2018):
Active and inactive are the calls of the source. The rule behind the calls is not given here.

Experiments:
[1] = molecular target: Elastase (Pseudomonas aeruginosa (strain ATCC 15692 / PAO1 / 1C / PRS 101 / LMG12228)) (UniProt P14756); experiment: Inhibition of Pseudomonas aeruginosa PAO1 GFP-fused quorum sensing lasB at 10 uM measured every 15 mins up to 12 hrs by GFP reporter gene assay relative to control
Summary of the method: (§1)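 GFP reporter strains of P. aeruginosa PAO1 (lasB-, rhlA- or pqsA-promoter fused to unstable gfp(ASV)) grown overnight in LB at 37 °C, 200 rpm, 18 h, then diluted 1:100. Culture mixed 1:1 with compound diluted in LB from 10 mM DMSO stock (0.1% DMSO final). Fluorescence (ex 485/em 528 nm) read every 15 min at 37 °C for ≥12 h.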

[2] = molecular target: T1, Anthranilate--CoA ligase (Pseudomonas aeruginosa (strain ATCC 15692 / DSM 22644 / CIP 104116 /JCM 14847 / LMG 12228 / 1C / PRS 101 / PAO1)) (UniProt Q9I4X3); experiment: Inhibition of Pseudomonas aeruginosa PAO1 GFP-fused quorum sensing pqsA at 10 uM measured every 15 mins up to 12 hrs by GFP reporter gene assay relative to control; summary of the method: as §1
T1 sequence (whole entry): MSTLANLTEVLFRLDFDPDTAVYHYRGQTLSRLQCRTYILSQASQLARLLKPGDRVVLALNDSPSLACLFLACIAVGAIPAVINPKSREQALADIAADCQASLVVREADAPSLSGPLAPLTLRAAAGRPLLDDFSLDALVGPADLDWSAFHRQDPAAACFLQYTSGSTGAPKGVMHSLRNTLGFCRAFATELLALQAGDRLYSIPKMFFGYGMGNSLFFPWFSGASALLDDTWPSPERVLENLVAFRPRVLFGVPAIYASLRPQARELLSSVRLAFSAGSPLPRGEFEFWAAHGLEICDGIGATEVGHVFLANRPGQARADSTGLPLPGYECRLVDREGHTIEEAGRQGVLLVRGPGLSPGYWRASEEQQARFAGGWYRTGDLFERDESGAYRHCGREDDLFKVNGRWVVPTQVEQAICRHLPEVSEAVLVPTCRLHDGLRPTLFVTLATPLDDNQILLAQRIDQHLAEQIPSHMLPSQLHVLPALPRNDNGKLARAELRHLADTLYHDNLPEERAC

RAW264.7 = experiment: Anti-inflammatory activity in mouse RAW264.7 cells assessed as inhibition of LPS-induced NO production at 10 uM preincubated for 2 hrs followed by LPS stimulation and measured after 48 hrs by Griess method relative to control; type: functional
Summary of the method: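 RAW264.7 cells seeded at 5 × 10^4/well and cultured 18 h, then given 10 µM compound plus LPS 100 ng/mL for 48 h at 37 °C. Supernatant mixed 1:1 with Griess reagent (1% sulfanilamide, 0.1% naphthylethylenediamine in 5% phosphoric acid) for 10 min; nitrite read at OD540.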

[3] = molecular target: T2, Peroxisome proliferator-activated receptor gamma (Mus musculus) (UniProt P37238); experiment: Agonist activity at PPARgamma in mouse RAW264.7 cells assessed as inhibition of LPS-induced IkB-alpha phosphorylation at Ser32/36 residues at 10 uM preincubated for 1 hr followed by LPS stimulation and measured after 4 hrs by Western blot analysis; type: cell-based
T2 sequence (whole entry): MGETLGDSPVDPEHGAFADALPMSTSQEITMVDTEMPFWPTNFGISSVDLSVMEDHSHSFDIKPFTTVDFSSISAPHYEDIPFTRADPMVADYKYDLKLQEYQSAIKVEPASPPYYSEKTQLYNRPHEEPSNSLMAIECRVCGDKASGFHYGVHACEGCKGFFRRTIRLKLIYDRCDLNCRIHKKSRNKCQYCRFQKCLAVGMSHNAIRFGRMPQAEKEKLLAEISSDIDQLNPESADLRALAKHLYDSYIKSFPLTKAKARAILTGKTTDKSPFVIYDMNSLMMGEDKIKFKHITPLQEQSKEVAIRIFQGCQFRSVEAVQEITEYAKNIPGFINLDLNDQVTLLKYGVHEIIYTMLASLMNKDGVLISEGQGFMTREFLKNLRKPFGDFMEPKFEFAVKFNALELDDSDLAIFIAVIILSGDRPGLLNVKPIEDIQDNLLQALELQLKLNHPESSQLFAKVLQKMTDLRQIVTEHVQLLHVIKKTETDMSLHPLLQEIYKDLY
Summary of the method: (§2)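 Western blot: RAW264.7 cells (2 × 10^6/well) pretreated 1 h with compound (10 µM), antagonist GW9662 (5 µM) where stated, then LPS 500 ng/mL for 4 h. Lysis on ice with PMSF, BCA-normalised protein on SDS gels, PVDF transfer, milk block, phospho- and total-protein primary antibodies, HRP secondary, ECL detection. Densitometry normalised to internal control; n = 3.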

[4] = molecular target: T2, Peroxisome proliferator-activated receptor gamma (Mus musculus); experiment: Agonist activity at PPARgamma in mouse RAW264.7 cells assessed as inhibition of LPS-induced ERk1/2 phosphorylation at Thr202/Tyr204 residues at 10 uM preincubated for 1 hr followed by LPS stimulation and measured after 4 hrs by Western blot analysis; type: cell-based; summary of the method: as §2
[5] = molecular target: T2, Peroxisome proliferator-activated receptor gamma (Mus musculus); experiment: Agonist activity at PPARgamma in mouse RAW264.7 cells assessed as inhibition of LPS-induced NF-kB p65 phosphorylation at 10 uM preincubated for 1 hr followed by LPS stimulation and measured after 4 hrs in presence of PPARgamma antagonist GW9662 by Western blot analysis; type: cell-based; summary of the method: as §2
[6] = molecular target: T2, Peroxisome proliferator-activated receptor gamma (Mus musculus); experiment: Agonist activity at PPARgamma in mouse RAW264.7 cells assessed as inhibition of LPS-induced ERk1/2 phosphorylation at Thr202/Tyr204 residues at 10 uM preincubated for 1 hr followed by LPS stimulation and measured after 4 hrs in presence of PPARgamma antagonist GW9662 by Western blot analysis; type: cell-based; summary of the method: as §2
[7] = molecular target: T1, Anthranilate--CoA ligase (Pseudomonas aeruginosa (strain ATCC 15692 / DSM 22644 / CIP 104116 /JCM 14847 / LMG 12228 / 1C / PRS 101 / PAO1)); experiment: Inhibition of Pseudomonas aeruginosa PAO1 GFP-fused quorum sensing pqsA at 5 to 100 uM measured every 15 mins up to 12 hrs by GFP reporter gene assay; summary of the method: as §1
[8] = molecular target: T1, Anthranilate--CoA ligase (Pseudomonas aeruginosa (strain ATCC 15692 / DSM 22644 / CIP 104116 /JCM 14847 / LMG 12228 / 1C / PRS 101 / PAO1)); experiment: Inhibition of Pseudomonas aeruginosa PAO1 GFP-fused quorum sensing pqsA measured every 15 mins up to 12 hrs by GFP reporter gene assay; summary of the method: as §1
Mus musculus [9] = experiment: Anti-inflammatory activity in LPS-induced sepsis shock mouse model assessed as survival rate at 20 mg/kg, iv pretreated daily for 5 days followed LPS treatment on day 5 at 1 hr post last dose and measured after 7 days relative to control; type: functional
Summary of the method: (§3)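 Male SPF mice, randomly grouped, dosed i.v. with compound dissolved in DMSO and diluted in physiological saline; vehicle group given a similar volume. LPS was injected on day 5, 1 h after the last administration. Survival was recorded every 12 h for 7 days after LPS, with 11 animals per group per figure legend.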

Mus musculus [10] = experiment: Anti-inflammatory activity in LPS-induced sepsis shock mouse model assessed as survival rate at 5 mg/kg, iv pretreated daily for 5 days followed LPS treatment on day 5 at 1 hr post last dose and measured after 7 days relative to control; type: functional; summary of the method: as §3

Sequence of Elastase (Pseudomonas aeruginosa (strain ATCC 15692 / PAO1 / 1C / PRS 101 / LMG12228)) (P14756 198-498 limits assumed): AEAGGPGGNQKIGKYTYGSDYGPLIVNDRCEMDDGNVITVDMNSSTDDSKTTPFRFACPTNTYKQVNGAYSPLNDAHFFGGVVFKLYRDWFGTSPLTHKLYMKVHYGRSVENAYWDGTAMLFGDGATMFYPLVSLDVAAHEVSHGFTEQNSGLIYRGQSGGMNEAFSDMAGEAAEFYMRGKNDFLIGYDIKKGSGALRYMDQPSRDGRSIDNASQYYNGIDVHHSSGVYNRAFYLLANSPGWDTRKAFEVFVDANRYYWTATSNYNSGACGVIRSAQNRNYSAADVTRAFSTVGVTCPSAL

Compound	inhibition [1] [%]	inhibition [2] [%]	inhibition at 10 µM (RAW264.7) [%]	inhibition [3]	inhibition [4]	inhibition [5]	inhibition [6]	inhibition [7]	inhibition [8]	survival at 20 mg/kg (Mus musculus [9]) [%]	survival at 5 mg/kg (Mus musculus [10]) [%]
O=C(C=Cc1ccccc1)Nc1ccc(CC2=CC(=O)O/C2=C/Br)cc1	11.8	23.1	70	Active	Active	inactive	inactive	inactive	–	–	–
O=C(Cc1ccc(F)cc1)Nc1ccc(CC2=CC(=O)OC2=CBr)cc1	15.2	50.3	73.7	Active	Active	inactive	inactive	–	Dose-dependent effect	45.5	36.5
